Calls of active or inactive are those of the source.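 Rule for the calls: active = duplicate-averaged activation above buffer control mean plus 5 SD of those controls; inactive = the rest.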
test: thallium flux activation in parental CHO cells, counter-screen for KCNQ1 potentiator project (AID 493006); settings: parental CHO-K1 cells, FluxOR thallium flux, at 10 µM; hits give high values
In short: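 Test system: parental CHO-K1 cells, FluxOR dye-loaded / Probe or stimulus: potassium plus thallium depolarizing stimulus, 5x stock 12.5 mM K2SO4, Tl2SO4 / Timing: overnight 37 °C plating, 90 min dye, 20 min dark compound / Measured by: kinetic thallium-flux fluorescence / Read-out: max-minus-min fluorescence over baseline, percent of buffer-to-R-L3 span / Benchmarks: buffer and R-L3 controls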

| Compound | activation | outcome |
| --- | --- | --- |
| S=c1sc2c(Cl)ncnc2n1-c1ccccc1 | 302% (active) | – |
| COCCCNc1nc2ccccc2nc1NS(=O)(=O)c1cccs1 | – | inactive |
| Oc1ccc(C[C@@H]2CNCCN2CCc2cc(C(F)(F)F)cc(C(F)(F)F)c2)cc1 | – | inactive |
| COc1ccc(-c2nc3ccc(C(=O)NCC(OC)OC)cc3nc2-c2ccc(OC)c(OC)c2)cc1OC | – | inactive |
| CCCCNC(=S)NNC(=O)c1nn(C)c(C)c1Cl | – | inactive |
| O=C(NCCCn1ccnc1)c1cc(C2CC2)on1 | – | inactive |
| O=[N+]([O-])c1ccc(/C([O-])=C(/C(=S)NCc2ccco2)[n+]2ccccc2)cc1 | – | inactive |
| Cc1c(N2C(=O)/C(=C\c3ccccc3O)SC2=S)c(=O)n(-c2ccccc2)n1C | 398% (active) | – |
| COc1ccc(NC(=O)CC2C(=O)NCCN2C(=O)Nc2ccc(C(F)(F)F)cc2)cc1 (stereo not drawn) | – | inactive |
| CCOc1ccc(C(C#N)N2CCOCC2)cc1OC (stereo not drawn) | – | inactive |
| CCOc1ccc(/C=C2/SC(=O)NC2=S)cc1 | 425% (active) | – |
| Cc1ccc(-n2c(=S)[nH]c3sc4c(c3c2=O)CCC4)cc1 | 158% (active) | – |
| C/C(CCc1oc2c(Br)cc(Br)cc2c1-c1ccc(C)o1)=N\O | – | inactive |
| Cn1c(=NC(=O)c2ccco2)sc2cccc(F)c21 | – | inactive |
| CC(=O)NC(CC(=O)O)C(=O)O (stereo not drawn) | – | inactive |
| O=c1c2ccccc2nc(-c2ccc(Cl)c(Cl)c2)n1O | 518% (active) | – |
| Cc1c(Cl)cccc1NC(=O)Cn1c(CCC(=O)O)ccc1-c1ccccc1 | – | inactive |
| COc1cccc(OC)c1C(=O)Nc1cccc(-c2ccc3nncn3n2)c1 | – | inactive |

Reference: PubChem BioAssay
